Measurements gathered from unrelated publications.
Matrix: plasma

| SMILES | system | setting | quantity | value |
| --- | --- | --- | --- | --- |
| C=CS(=O)(=O)c1ccc(Nc2nc(OCC3CCCCC3)c3nc[nH]c3n2)cc1 | male BALB/c mouse | intravenous, 20 mg/kg, single dose | AUC(0-t) | 124 ng·h/mL |
| CCOc1ccc(N(C)S(=O)(=O)c2cc(Cl)sc2C(=O)Nc2cc(Cl)cc(C(=O)O)c2)cc1OC | male C57BL/6 mouse | intraperitoneal, 10 mg/kg | AUC(0-t) | 5810 ng·h/mL |
| CN1CCN(C(=O)[C@H](CCCN[C@@H]2C[C@H]2c2ccc(F)cc2)NC(=O)c2ccc(-n3ccnn3)cc2)CC1 | CD-1 mouse | intravenous, 3 mg/kg | AUC(0-t) | 2.52 µM·h |
| CCOC(=O)CN(C(=O)c1ccn2ncc(-c3ccc(C(=O)NC)cc3)c2c1)c1ccc(Cl)cc1 | female C57BL/6 mouse | oral, 10 mg/kg | AUC | 1.18 µM·h |
| Cc1c(C(=O)O)ccc2c3n(nc12)[C@@H]1[C@H](C3)N(CC2CC2)[C@@]2(C(=O)Nc3cc(Cl)ccc32)[C@H]1c1cccc(Cl)c1F | female mouse | oral, 5 mg/kg | AUC(0-inf) | 125 µM·h |
| CN(C(=O)c1ccn2ncc(-c3ccc(C(N)=O)cc3)c2c1)c1ccc(C#N)cn1 | female C57BL/6 mouse | intravenous, 1 mg/kg | AUC | 2.68 µM·h |
| CC(=O)O[C@@]12CO[C@@H]1C[C@H](O)[C@@]1(C)C(=O)[C@H](O)C3=C(C)[C@@H](OC(=O)[C@H](O)[C@@H](NC(=O)OC(C)(C)C)c4ccccc4)C[C@@](O)([C@@H](OC(=O)c4ccccc4)[C@H]21)C3(C)C | male Kunming mouse | oral, 20 mg/kg | AUC(0-t) | 14.7 ng·h/mL |
| Cc1cc2sc(N)nc2c2cccnc12 | female BALB/c mouse | intraperitoneal, 30 mg/kg, single dose | AUC(0-inf) | 45600 ng·h/mL |
| CCN1CCN(Cc2ccc(NC(=O)c3ccc(C)c(NC(=O)c4cncc(-c5cccs5)c4)c3)cc2C(F)(F)F)CC1 | mouse | intraperitoneal, 20 mg/kg, single dose | AUC(0-t) | 1990 ng·h/mL |
| COc1cc2c(NC3CCN(CCCC(=O)NCCCCCCCCCCCC(=O)N[C@H](C(=O)N4C[C@H](O)C[C@H]4C(=O)NCc4ccc(-c5scnc5C)cc4)C(C)(C)C)CC3)nc(N3CCC(F)(F)CC3)nc2cc1OCCCN1CCCC1 | male C57BL/6 mouse | intraperitoneal, 50 mg/kg, single dose | AUC(0-t) | 61 µM·h |
| Nc1ncn([C@H]2C[C@H](O)[C@@H](CO)O2)c(=O)n1 | female C57BL/6 mouse | oral, 0.4 mg/kg | AUC(0-inf) | 71 ng·h/mL |
